Assay results: ChEMBL document CHEMBL1150419, “Structure-activity relationships of a peptide inhibitor of the human FcRn:human IgG interaction” (Bioorg Med Chem, 2008)
pIC50, pKd: −log10 of the molar value. Square brackets hold non-standard residues; d marks the D form. Peptide text beside a SMILES is read from it. Dap = NC[C@H](N)C(=O)O

target: T1, IgG receptor FcRn large subunit p51 (Homo sapiens, UniProt P55899); assay: Binding affinity to human FcRn at pH 6 by surface plasmon resonance assay
T1 sequence (P55899 whole entry): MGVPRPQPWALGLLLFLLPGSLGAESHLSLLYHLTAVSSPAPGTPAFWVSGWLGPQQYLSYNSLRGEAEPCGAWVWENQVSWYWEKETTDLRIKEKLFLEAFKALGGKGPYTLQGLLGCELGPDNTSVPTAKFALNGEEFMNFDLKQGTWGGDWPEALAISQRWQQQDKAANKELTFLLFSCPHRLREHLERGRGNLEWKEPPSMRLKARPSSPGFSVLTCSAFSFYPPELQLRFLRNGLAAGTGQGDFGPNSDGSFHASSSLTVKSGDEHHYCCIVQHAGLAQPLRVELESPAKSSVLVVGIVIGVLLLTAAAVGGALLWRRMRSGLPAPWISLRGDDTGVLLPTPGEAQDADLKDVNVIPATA
How it was run: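 Soluble human FcRn coupled to the dextran surface of a CM5 chip; peptide dilutions flowed over the chip. The equilibrium response at each dilution was plotted against concentration and fitted to a steady-state affinity model to give Kd.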

Compound | pKd
CC(C)C[C@H](NC(=O)[C@@H]1CCCN1C(=O)[C@@H](Cc1ccccc1)NC(=O)[C@H](Cc1ccccc1)NC(=O)[C@H](Cc1cnc[nH]1)NC(=O)CNC(=O)[C@@H](NC(=O)[C@@H](NC(=O)[C@H](Cc1ccccc1)NC(=O)[C@H](CCCNC(=N)N)NC(=O)[C@@H](N)CCC(N)=O)C(C)(C)S)[C@@H](C)O)C(=O)N[C@@H](Cc1ccc(O)cc1)C(=O)N1CCC[C@H]1C(=O)N[C@@H](CS)C(=O)N[C@@H](CC(N)=O)C(=O)NCC(=O)N1CCC[C@H]1C(=O)O | 5.42
CC(C)C[C@H](NC(=O)CN(C)C(=O)[C@@H](C)NC(=O)[C@H](Cc1ccccc1)NC(=O)[C@H](Cc1cnc[nH]1)NC(=O)CNC(=O)[C@@H](NC(=O)[C@@H](NC(=O)[C@H](Cc1ccccc1)NC(=O)[C@H](CCCNC(=N)N)NC(=O)[C@@H](N)CCC(N)=O)C(C)(C)S)[C@@H](C)O)C(=O)N[C@@H](Cc1ccc(O)cc1)C(=O)N1CCC[C@H]1C(=O)N[C@@H](CS)C(=O)N[C@@H](CC(N)=O)C(=O)NCC(=O)N1CCC[C@H]1C(=O)O | 6.72
CC(C)C[C@H](NC(=O)CNC(=O)CNC(=O)[C@H](Cc1ccccc1)NC(=O)[C@H](Cc1cnc[nH]1)NC(=O)CNC(=O)[C@@H](NC(=O)[C@@H](NC(=O)[C@H](Cc1ccccc1)NC(=O)[C@H](CCCNC(=N)N)NC(=O)[C@@H](N)CCC(N)=O)C(C)(C)S)[C@@H](C)O)C(=O)N(C)[C@@H](Cc1ccc(O)cc1)C(=O)N1CCC[C@H]1C(=O)N[C@@H](CS)C(=O)N[C@@H](CC(N)=O)C(=O)NCC(=O)N1CCC[C@H]1C(=O)O | 4.04
CC(C)C[C@H](NC(=O)[C@H]1CSC2C[C@@H](NC(=O)[C@H](Cc3ccccc3)NC(=O)[C@H](Cc3cnc[nH]3)NC(=O)CNC(=O)[C@@H](NC(=O)[C@H](NC(=O)[C@H](Cc3ccccc3)NC(=O)[C@@H](N)CCCNC(=N)N)C(C)(C)S)[C@@H](C)O)C(=O)N21)C(=O)N[C@@H](Cc1ccc(O)cc1)C(=O)N1CCC[C@H]1C(=O)N[C@@H](CS)C(=O)O (stereo partly specified) | 6.00
CC(C)C[C@@H](NC(=O)CNC(=O)CNC(=O)[C@@H](Cc1ccccc1)NC(=O)[C@H](Cc1cnc[nH]1)NC(=O)CNC(=O)[C@@H](NC(=O)[C@H](NC(=O)[C@H](Cc1ccccc1)NC(=O)[C@H](CCCNC(=N)N)NC(=O)[C@@H](N)CCC(N)=O)C(C)(C)S)[C@@H](C)O)C(=O)N[C@@H](Cc1ccc(O)cc1)C(=O)N1CCC[C@H]1C(=O)N[C@H](CS)C(=O)N[C@@H](CC(N)=O)C(=O)NCC(=O)N1CCC[C@H]1C(=O)O | < 3.60
CC(C)C[C@H](NC(=O)CNC(=O)[C@@H](CC(=O)O)NC(=O)[C@H](Cc1ccccc1)NC(=O)[C@H](Cc1cnc[nH]1)NC(=O)CNC(=O)[C@@H](NC(=O)[C@@H](NC(=O)[C@H](Cc1ccccc1)NC(=O)[C@H](CCCN=C(N)N)NC(=O)[C@@H](N)CCC(N)=O)C(C)(C)S)[C@@H](C)O)C(=O)N[C@@H](Cc1ccc(O)cc1)C(=O)N1CCC[C@H]1C(=O)N[C@@H](CS)C(=O)N[C@@H](CC(N)=O)C(=O)NCC(=O)N1CCC[C@H]1C(=O)O | 6.24
CC(C)C[C@H](NC(=O)CNC(=O)CNC(=O)[C@H](Cc1ccccc1)NC(=O)[C@H](Cc1cnc[nH]1)NC(=O)CNC(=O)[C@@H](NC(=O)[C@H](NC(=O)[C@H](Cc1ccccc1)NC(=O)[C@H](CCCNC(=N)N)NC(=O)[C@@H](N)CCC(N)=O)C(C)(C)S)[C@@H](C)O)C(=O)N[C@@H](Cc1ccc(O)cc1)C(=O)N1CCC[C@@H]1C(=O)N[C@H](CS)C(=O)N[C@@H](CC(N)=O)C(=O)NCC(=O)N1CCC[C@H]1C(=O)O | < 3.60
CC(C)C[C@H](NC(=O)CNC(=O)[C@@H](C)NC(=O)[C@H](Cc1ccccc1)NC(=O)[C@H](Cc1cnc[nH]1)NC(=O)CNC(=O)[C@@H](NC(=O)[C@@H](NC(=O)[C@H](Cc1ccccc1)NC(=O)[C@H](CCCNC(=N)N)NC(=O)[C@@H](N)CCC(N)=O)C(C)(C)S)[C@@H](C)O)C(=O)N[C@@H](Cc1ccc(O)cc1)C(=O)N1CCC[C@H]1C(=O)N[C@@H](CS)C(=O)N[C@@H](CC(N)=O)C(=O)NCC(=O)N1CCC[C@H]1C(=O)O | 6.31
CC(C)C[C@H](NC(=O)CNC(=O)CNC(=O)[C@H](Cc1ccccc1)NC(=O)[C@H](Cc1cnc[nH]1)NC(=O)CNC(=O)[C@@H](NC(=O)[C@H](CCN)NC(=O)[C@H](Cc1ccccc1)NC(=O)[C@H](CCCN=C(N)N)NC(=O)[C@@H](N)CCC(N)=O)[C@@H](C)O)C(=O)N[C@@H](Cc1ccc(O)cc1)C(=O)N1CCC[C@H]1C(=O)N[C@@H](CC(=O)O)C(=O)N[C@@H](CC(N)=O)C(=O)NCC(=O)N1CCC[C@H]1C(=O)O | 5.08

target: T1, IgG receptor FcRn large subunit p51; assay: Inhibition of human IgG binding to soluble human FcRn by ELISA
How it was run: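 Biotinylated soluble human FcRn immobilized on neutravidin plates, incubated with hIgG (3 nM, constant) and peptide at varying concentrations for 2 h at 37 °C. After washing, bound hIgG detected with peroxidase-conjugated hIgG-specific Fab fragments.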

Compound | pIC50
CC(C)C[C@H](NC(=O)CNC(=O)[C@H]1CCCN1C(=O)[C@H](Cc1ccccc1)NC(=O)[C@H](Cc1cnc[nH]1)NC(=O)CNC(=O)[C@@H](NC(=O)[C@@H](NC(=O)[C@H](Cc1ccccc1)NC(=O)[C@H](CCCN=C(N)N)NC(=O)[C@@H](N)CCC(N)=O)C(C)(C)S)[C@@H](C)O)C(=O)N[C@@H](Cc1ccc(O)cc1)C(=O)N1CCC[C@H]1C(=O)N[C@@H](CS)C(=O)N[C@@H](CC(N)=O)C(=O)NCC(=O)N1CCC[C@H]1C(=O)O | 5.30
CC(C)C[C@H](NC(=O)CNC(=O)CNC(=O)[C@H](Cc1ccccc1)NC(=O)[C@H](Cc1cnc[nH]1)NC(=O)CNC(=O)[C@@H](NC(=O)[C@@H](NC(=O)[C@H](Cc1ccccc1)NC(=O)[C@@H](N)CCCN=C(N)N)C(C)(C)S)[C@@H](C)O)C(=O)N[C@@H](Cc1ccc(O)cc1)C(=O)N1CCC[C@H]1C(=O)N[C@@H](CS)C(=O)O | 5.70
CC(C)C[C@H](NC(=O)CNC(=O)CNC(=O)[C@H](Cc1ccccc1)NC(=O)[C@H](Cc1cnc[nH]1)NC(=O)CNC(=O)[C@@H](NC(=O)[C@H](CC(=O)O)NC(=O)[C@H](Cc1ccccc1)NC(=O)[C@H](CCCN=C(N)N)NC(=O)[C@@H](N)CCC(N)=O)[C@@H](C)O)C(=O)N[C@@H](Cc1ccc(O)cc1)C(=O)N1CCC[C@H]1C(=O)N[C@@H](CN)C(=O)N[C@@H](CC(N)=O)C(=O)NCC(=O)N1CCC[C@H]1C(=O)O | 4.49
CC(C)C[C@H](NC(=O)CNC(=O)CNC(=O)[C@H](Cc1ccccc1)NC(=O)[C@H](Cc1cnc[nH]1)N(C)C(=O)CNC(=O)[C@@H](NC(=O)[C@@H](NC(=O)[C@H](Cc1ccccc1)NC(=O)[C@@H](N)CCCN=C(N)N)C(C)(C)S)[C@@H](C)O)C(=O)N[C@@H](Cc1ccc(O)cc1)C(=O)N1CCC[C@H]1C(=O)N[C@@H](CS)C(=O)O | < 3.60
CC(C)C[C@H](NC(=O)CNC(=O)CNC(=O)[C@H](Cc1ccccc1)NC(=O)[C@H](Cc1cnc[nH]1)NC(=O)CNC(=O)[C@@H](NC(=O)[C@H](CN)NC(=O)[C@H](Cc1ccccc1)NC(=O)[C@H](CCCN=C(N)N)NC(=O)[C@@H](N)CCC(N)=O)[C@@H](C)O)C(=O)N[C@@H](Cc1ccc(O)cc1)C(=O)N1CCC[C@H]1C(=O)N[C@@H](CCC(=O)O)C(=O)N[C@@H](CC(N)=O)C(=O)NCC(=O)N1CCC[C@H]1C(=O)O (H-QRF[Dap]TGHFGGLYPENGP-OH) | < 3.90
CC(C)C[C@H](NC(=O)CNC(=O)[C@@H](CCCN=C(N)N)NC(=O)[C@H](Cc1ccccc1)NC(=O)[C@H](Cc1cnc[nH]1)NC(=O)CNC(=O)[C@@H](NC(=O)[C@@H](NC(=O)[C@H](Cc1ccccc1)NC(=O)[C@H](CCCN=C(N)N)NC(=O)[C@@H](N)CCC(N)=O)C(C)(C)S)[C@@H](C)O)C(=O)N[C@@H](Cc1ccc(O)cc1)C(=O)N1CCC[C@H]1C(=O)N[C@@H](CS)C(=O)N[C@@H](CC(N)=O)C(=O)NCC(=O)N1CCC[C@H]1C(=O)O | 5.39
CC(C)C[C@@H](C(=O)N[C@@H](Cc1ccc(O)cc1)C(=O)N1CCC[C@H]1C(=O)N[C@@H](C)C(=O)O)N(C)C(=O)CN(C)C(=O)CNC(=O)[C@H](Cc1ccccc1)NC(=O)[C@H](Cc1cnc[nH]1)NC(=O)CNC(=O)[C@@H](NC(=O)[C@@H](NC(=O)[C@H](Cc1ccccc1)NC(=O)[C@@H](N)CCCNC(=N)N)C(C)C)[C@@H](C)O | 4.43
CC(C)C[C@H](NC(=O)[C@H]1CCCN1C(=O)CNC(=O)[C@H](Cc1ccccc1)NC(=O)[C@H](Cc1cnc[nH]1)NC(=O)CNC(=O)[C@@H](NC(=O)[C@@H](NC(=O)[C@H](Cc1ccccc1)NC(=O)[C@H](CCCNC(=N)N)NC(=O)[C@@H](N)CCC(N)=O)C(C)(C)S)[C@@H](C)O)C(=O)N[C@@H](Cc1ccc(O)cc1)C(=O)N1CCC[C@H]1C(=O)N[C@@H](CS)C(=O)N[C@@H](CC(N)=O)C(=O)NCC(=O)N1CCC[C@H]1C(=O)O | 5.85
CC(C)C[C@H](NC(=O)[C@@H](C)NC(=O)[C@@H](Cc1ccccc1)NC(=O)[C@H](Cc1ccccc1)NC(=O)[C@H](Cc1cnc[nH]1)NC(=O)CNC(=O)[C@@H](NC(=O)[C@@H](NC(=O)[C@H](Cc1ccccc1)NC(=O)[C@H](CCCNC(=N)N)NC(=O)[C@@H](N)CCC(N)=O)C(C)(C)S)[C@@H](C)O)C(=O)N[C@@H](Cc1ccc(O)cc1)C(=O)N1CCC[C@H]1C(=O)N[C@@H](CS)C(=O)N[C@@H](CC(N)=O)C(=O)NCC(=O)N1CCC[C@H]1C(=O)O | 5.37
CC[C@H](C)[C@@H](NC(=O)CNC(=O)[C@H](Cc1ccccc1)NC(=O)[C@H](Cc1cnc[nH]1)NC(=O)CNC(=O)[C@@H](NC(=O)[C@@H](NC(=O)[C@H](Cc1ccccc1)NC(=O)[C@H](CCCNC(=N)N)NC(=O)[C@@H](N)CCC(N)=O)C(C)(C)S)[C@@H](C)O)C(=O)N[C@@H](CC(C)C)C(=O)N[C@@H](Cc1ccc(O)cc1)C(=O)N1CCC[C@H]1C(=O)N[C@@H](CS)C(=O)N[C@@H](CC(N)=O)C(=O)NCC(=O)N1CCC[C@H]1C(=O)O | 4.74
CC(C)C[C@H](NC(=O)c1cccc(CNC(=O)[C@H](Cc2ccccc2)NC(=O)[C@H](Cc2cnc[nH]2)NC(=O)CNC(=O)[C@@H](NC(=O)[C@@H](NC(=O)[C@H](Cc2ccccc2)NC(=O)[C@@H](N)CCCN=C(N)N)C(C)(C)S)[C@@H](C)O)c1)C(=O)N[C@@H](Cc1ccc(O)cc1)C(=O)N1CCC[C@H]1C(=O)N[C@@H](CS)C(=O)O | 4.24
CC(C)C[C@H](NC(=O)CNC(=O)CNC(=O)[C@H](Cc1c[nH]c2ccccc12)NC(=O)[C@H](Cc1cnc[nH]1)NC(=O)CNC(=O)[C@@H](NC(=O)[C@@H](NC(=O)[C@H](Cc1ccccc1)NC(=O)[C@H](CCCN=C(N)N)NC(=O)[C@@H](N)CCC(N)=O)C(C)(C)S)[C@@H](C)O)C(=O)N[C@@H](Cc1ccc(O)cc1)C(=O)N1CCC[C@H]1C(=O)N[C@@H](CS)C(=O)N[C@@H](CC(N)=O)C(=O)NCC(=O)N1CCC[C@H]1C(=O)O | 4.59
